Test results from PMC7111758 (Tetrahedron, 2019).

Tests used:
[1] = system: human cytomegalovirus (HCMV) strain AD-169; experiment: Antiviral assay, virus-induced cytopathic effect in HEL cells, HCMV AD-169; assay type: cell-based; settings: HCMV replication; compared with reference drug ganciclovir
[2] = system: human cytomegalovirus (HCMV) strain Davis; experiment: Antiviral assay, virus-induced cytopathic effect in HEL cells, HCMV Davis; assay type: cell-based; settings: Human betaherpesvirus 5, HEL, read-out: Antiviral activity - EC50 HCMV Davis
[3] = system: varicella-zoster virus (VZV) strain Oka (TK+); experiment: microbe, parasite or virus in culture; assay type: cell-based; settings: Human alphaherpesvirus 3, HEL, read-out: Antiviral activity - EC50 VZV Oka (TK+)
[4] = system: herpes simplex virus type 2 (HSV-2) strain G; experiment: Antiviral assay, virus-induced cytopathic effect in HEL cells, HSV-2 G; assay type: cell-based; settings: Human alphaherpesvirus 2, HEL, read-out: Antiviral activity - EC50 HSV-2 G (TK+)
vaccinia virus (VACV) = experiment: microbe, parasite or virus in culture; assay type: cell-based; settings: for EC50: Orthopoxvirus vaccinia, HEL, read-out: Antiviral activity - EC50 VACV
adenovirus-2 = experiment: Antiviral assay, virus-induced cytopathic effect, adenovirus-2; assay type: cell-based; settings: for EC50: Human mastadenovirus C, read-out: Antiviral activity - EC50 Adeno-2
HEL cells = experiment: Cytotoxicity, microscopically detectable alteration of cell morphology; assay type: cell-based, human; settings: for Cytotoxicity MCC (minimum cytotoxic concentration): microscopically detectable alteration of cell morphology
[5] = Cytostatic activity, inhibition of HEL cell growth; assay type: cell-based; settings: human, HEL cells
Procedure, shortened: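 HEL cells seeded at 5 × 10^3 cells/well, allowed to proliferate 24 h, then given medium with different concentrations of test compound. After three days at 37 °C, cell number counted with a Coulter counter. CC50 is the concentration reducing proliferation by 50% relative to untreated control cell counts.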

| Structure (SMILES) | EC50 against HCMV relative to ganciclovir [1] | EC50 [2] [µM] | EC50 [3] [µM] | EC50 [4] [µM] | activity against vaccinia virus (poxvirus) (vaccinia virus (VACV)) | EC50 (vaccinia virus (VACV)) [µM] | EC50 (adenovirus-2) [µM] | activity against adenoviruses (adenovirus-2; in words) | Cytotoxicity MCC (minimum cytotoxic concentration) (HEL cells) [µM] | cytotoxicity for HEL cells (HEL cells; no cytotoxicity up to the highest concentration tested) [µM] | CC50 at 3 days [5] [µM] |
| --- | --- | --- | --- | --- | --- | --- | --- | --- | --- | --- | --- |
| CC(C)OP(=O)(CO[C@H](CF)Cn1cnc(N)nc1=O)OC(C)C [8a, Diisopropyl (S)-{[(1-(4-amino-2-oxo-1,3,5-triazin-1(2H)-yl)-3-fluoropropan-2-yl)oxy]methyl}phosphonate] | about three times higher | 7.9 ± 5.5 | 11.7 ± 4 | 17.5 ± 10.6 | inactive | > 100 | > 100 | inactive | >100 | > 100 | > 100 |
| CCOC(=O)C(C)NP(=O)(COC(CF)CN1CN2C=C(c3ccccc3)NC2=NC1=O)NC(C)C(=O)OCC (centres unmarked) [19a, Diethyl 2,2'-(((((1-fluoro-3-(2-oxo-7-phenyl-2,8-dihydroimidazo[1,2-a][1,3,5]triazin-3(4H)-yl)propan-2-yl)oxy)methyl)phosphoryl)bis(azanediyl))-dipropionate] |  | > 100 | > 100 | > 100 |  | > 100 | > 100 |  | >100 |  |  |
| CCOC(=O)C(C)NP(=O)(COC(CF)CN1CN2C=C(c3ccc([N+](=O)[O-])cc3)NC2=NC1=O)NC(C)C(=O)OCC (centres unmarked) [19b, Diethyl 2,2'-(((((1-fluoro-3-(7-(4-nitrophenyl)-2-oxo-2,8-dihydroimidazo[1,2-a][1,3,5]triazin-3(4H)-yl)propan-2-yl)oxy)methyl)phosphoryl)bis(azanediyl))-dipropionate] |  | > 100 | > 100 | > 100 |  | > 100 | > 100 |  | >100 |  |  |
| CCOC(=O)C(C)NP(=O)(COC(CF)CN1CN2C=C(c3ccc(OC)cc3)NC2=NC1=O)NC(C)C(=O)OCC (centres unmarked) [19c, Diethyl 2,2'-(((((1-fluoro-3-(7-(4-methoxyphenyl)-2-oxo-2,8-dihydroimidazo[1,2-a][1,3,5]triazin-3(4H)-yl)propan-2-yl)oxy)methyl)phosphoryl)bis(azanediyl))-dipropionate] |  | > 100 | > 100 | > 100 |  | > 100 | > 100 |  | >100 |  |  |
| Nc1nc2c(ncn2COCCO)c(=O)[nH]1 [ACV, acyclovir, reference compound] |  |  |  | 0.21 ± 0.12 |  | > 250 |  |  | >440 |  | > 440 |
| O=c1[nH]c(=O)n([C@H]2C[C@H](O)[C@@H](CO)O2)cc1/C=C/Br [BVDU, brivudine, reference compound] |  |  | 0.023 ± 0.021 | 123 ± 26 |  | 11.3 ± 6.4 |  |  | >300 |  | > 300 |
| Nc1ccn(C[C@@H](CO)OCP(=O)(O)O)c(=O)n1 [CDV, cidofovir, reference compound] |  | 0.73 ± 0.31 |  | 1.3 ± 0.4 |  | 26 ± 12 | 8.3 ± 2.1 |  | >300 |  | > 300 |
| Nc1nc(O)c2ncn(COC(CO)CO)c2n1 [GCV, ganciclovir, reference compound] |  | 3 ± 2.7 |  | 0.03 |  | > 100 |  |  | >350 |  | > 350 |
| Nc1ncn(C[C@@H](CF)OCP(=O)(O)O)c(=O)n1 [compound 9, (S)-{[1-(4-Amino-2-oxo-1,3,5-triazin-1(2H)-yl)-3-fluoropropan-2-yl]oxymethyl}phosphonic acid] |  | > 100 | > 100 | > 100 |  | > 100 | > 100 |  | >100 |  |  |
| NC1=NC(=O)N(C[C@@H](CF)OCP(=O)(O)O)CN1 [compound 13, (S)-1-[3-Fluoro-2-(phosphonomethoxy)propyl]-5,6-dihydro-5-azacytosine] |  | > 100 | > 100 | > 100 |  | > 100 | > 100 |  | >100 |  |  |
| Nc1ncn(CC(O)C(F)(F)F)c(=O)n1 (centres unmarked) [compound 22, 4-Amino-1-(3,3,3-trifluoro-2-hydroxypropyl)-1,3,5-triazin-2(1H)-one] |  | 200 ± 17.8 | 40.6 ± 11.7 | 230 ± 29 |  | > 446 | 268 ± 178 |  | >446 |  | > 446 |
| CC(=O)O.NC1=NC(=O)N(CC(O)C(F)(F)F)CN1 (centres unmarked) [compound 23, 6-Amino-4-oxo-3-(3,3,3-trifluoro-2-hydroxypropyl)-1,2,3,4-tetrahydro-1,3,5-triazin-1-ium acetate] |  | > 100 | > 100 | > 100 |  | > 100 | > 100 |  | >100 |  |  |
| Nc1ncn(CC(OCP(=O)(O)O)C(F)(F)F)c(=O)n1 (centres unmarked) [compound 25, {[(3-(4-Amino-2-oxo-1,3,5-triazin-1(2H)-yl)-1,1,1-trifluoropropan-2-yl)oxy]methyl}phosphonic acid] |  | > 100 | > 100 | > 100 |  | > 100 | > 100 |  | >100 |  |  |
